# Results from ChEMBL document CHEMBL3232844, “Synthesis and structure activity relationships of schweinfurthin indoles” (2014).
# Columns and labels:
# Assay type in all cases: functional
# [1] = test system: MDA-MB-435; test: Cytotoxicity against human MDA-MB-435 cells
# How it was run: (§1)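 Tested in a 60-cell-line human tumor panel screen; the read-out is growth inhibition, reported as GI50 for each cell line.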
# [2] = test system: HCT-116; test: Cytotoxicity against human HCT116 cells; how it was run: as §1
# [3] = test system: SK-MEL-2; test: Cytotoxicity against human SK-MEL-2 cells; how it was run: as §1
# [4] = Cytotoxicity against human HCT15 cells; how it was run: as §1
# [5] = Cytotoxicity against human NCI-ADR-RES cells; how it was run: as §1
# [6] = Cytotoxicity against human OVCAR4 cells; how it was run: as §1
# [7] = test system: RXF 393; test: Cytotoxicity against human RXF393 cells; how it was run: as §1
# [8] = test system: KM12; test: Cytotoxicity against human KM12 cells; how it was run: as §1
# [9] = test system: CAKI-1; test: Cytotoxicity against human Caki1 cells; how it was run: as §1
# [10] = test system: TK-10; test: Cytotoxicity against human TK10 cells
# How it was run: (§2)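 Cell line run as part of the 60-cell-line screening panel; growth inhibition was reported as a GI50 for each line.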
# [11] = test system: SF-295; test: Cytotoxicity against human SF295 cells; how it was run: as §1
# [12] = test system: CCRF-CEM; test: Cytotoxicity against human CCRF-CEM cells
# [13] = Cytotoxicity against human OVCAR8 cells; how it was run: as §1
# [14] = test system: IGROV-1; test: Cytotoxicity against human IGROV1 cells; how it was run: as §1
# [15] = test system: SN12C; test: Cytotoxicity against human SN12C cells; how it was run: as §1
# [16] = test system: NCI-H322M; test: Cytotoxicity against human NCI-H322M cells; how it was run: as §1
# [17] = test system: DU-145; test: Cytotoxicity against human DU145 cells; how it was run: as §1
# [18] = test system: SNB-75; test: Cytotoxicity against human SNB75 cells; how it was run: as §2
# [19] = test system: HL-60(TB); test: Cytotoxicity against human HL-60(TB) cells
# How it was run: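 Tested within the NCI 60-cell-line screen, with GI50 as the read-out. Values are the average of two independent experiments. The lowest concentration tested was 10 nM.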
# [20] = test system: SF-539; test: Cytotoxicity against human SF539 cells; how it was run: as §1
# [21] = test system: A498; test: Cytotoxicity against human A498 cells; how it was run: as §1
# [22] = test system: SNB-19; test: Cytotoxicity against human SNB19 cells; how it was run: as §1
# [23] = test system: SK-OV-3; test: Cytotoxicity against human SKOV3 cells; how it was run: as §1
# [24] = test system: BT-549; test: Cytotoxicity against human BT549 cells; how it was run: as §1
# [25] = Cytotoxicity against human UACC257 cells; how it was run: as §2
# [26] = test system: HOP-62; test: Cytotoxicity against human HOP62 cells; how it was run: as §1
# [27] = test system: COLO 205; test: Cytotoxicity against human COLO205 cells; how it was run: as §1
# [28] = test system: NCI-H226; test: Cytotoxicity against human NCI-H226 cells; how it was run: as §1
# [29] = test system: ACHN; test: Cytotoxicity against human ACHN cells; how it was run: as §1
# [30] = test system: HT-29; test: Cytotoxicity against human HT-29 cells; how it was run: as §1
# [31] = test system: A549; test: Cytotoxicity against human A549 cells; how it was run: as §1
# [32] = test system: NCI-H23; test: Cytotoxicity against human NCI-H23 cells; how it was run: as §1
# [33] = test system: MDA-MB-468; test: Cytotoxicity against human MDA-MB-468 cells; how it was run: as §1
# [34] = test system: K562; test: Cytotoxicity against human K562 cells; how it was run: as §1
# [35] = Cytotoxicity against human UACC62 cells; how it was run: as §2
# [36] = test system: M14; test: Cytotoxicity against human M14 cells; how it was run: as §1
# [37] = test system: LOX IMVI; test: Cytotoxicity against human LOXIMVI cells; how it was run: as §1
# [38] = test system: SF-268; test: Cytotoxicity against human SF268 cells; how it was run: as §1
# [39] = Cytotoxicity against human UO31 cells; how it was run: as §2
# [40] = test system: SR; test: Cytotoxicity against human SR cells; how it was run: as §2
# [41] = test system: MDA-MB-231; test: Cytotoxicity against human MDA-MB-231 cells; how it was run: as §1
# [42] = test system: 786-0; test: Cytotoxicity against human 786-0 cells; how it was run: as §1
# [43] = test system: HCC 2998; test: Cytotoxicity against human HCC2998 cells; how it was run: as §1
# [44] = read-out: pLC50 (the source's name) (converted)
structure (smiles),measurement,setting,value
COc1cc(/C=C/c2cc(OC)c3c(CC=C(C)C)c[nH]c3c2)cc2c1O[C@]1(C)CC[C@@H](O)C(C)(C)[C@H]1C2,GI50,[1],646 nM
same,CC50,[1]; [44],74100 nM
same,TGI,[1]; read-out: pTGI (converted),9120 nM
same,GI50,[2],417 nM
same,CC50,[2]; [44],57500 nM
same,TGI,[2]; read-out: pTGI (converted),12600 nM
same,GI50,[3],331 nM
same,CC50,[3]; [44],11000 nM
same,TGI,[3]; read-out: pTGI (converted),1580 nM
same,GI50,[4]; HCT-15,174 nM
same,CC50,"[4]; HCT-15, read-out: pLC50 (the source's name) (converted)",6170 nM
same,TGI,"[4]; HCT-15, read-out: pTGI (converted)",1350 nM
same,GI50,[5],2880 nM
same,CC50,[5]; [44],> 100000 nM
same,TGI,[5]; read-out: pTGI (converted),28800 nM
same,GI50,[6]; OVCAR-4,2450 nM
same,CC50,"[6]; OVCAR-4, read-out: pLC50 (the source's name) (converted)",> 100000 nM
same,TGI,"[6]; OVCAR-4, read-out: pTGI (converted)",33100 nM
same,GI50,[7],26.3 nM
same,LC50,[7],724 nM
same,TGI,[7]; read-out: pTGI (converted),105 nM
same,GI50,[8],355 nM
same,CC50,[8]; [44],7940 nM
same,TGI,[8]; read-out: pTGI (converted),1700 nM
same,GI50,[9],347 nM
same,LC50,[9],53700 nM
same,TGI,[9]; read-out: pTGI (converted),2190 nM
same,GI50,[10],2750 nM
same,LC50,[10],66100 nM
same,TGI,[10]; read-out: pTGI (converted),17400 nM
same,GI50,[11]; read-out: GI50,48 nM
same,GI50,[11]; read-out: pGI50 (converted),47.9 nM
same,CC50,[11]; [44],871 nM
same,TGI,[11]; read-out: pTGI (converted),219 nM
same,GI50,[12],209 nM
same,CC50,[12]; [44],> 100000 nM
same,TGI,[12]; read-out: pTGI (converted),851 nM
same,GI50,[13]; OVCAR-8,3800 nM
same,CC50,"[13]; OVCAR-8, read-out: pLC50 (the source's name) (converted)",74100 nM
same,TGI,"[13]; OVCAR-8, read-out: pTGI (converted)",23400 nM
same,GI50,[14],1660 nM
same,CC50,[14]; [44],> 100000 nM
same,TGI,[14]; read-out: pTGI (converted),41700 nM
same,GI50,[15],2510 nM
same,LC50,[15],52500 nM
same,TGI,[15]; read-out: pTGI (converted),19100 nM
same,GI50,[16],6310 nM
same,CC50,[16]; [44],> 100000 nM
same,TGI,[16]; read-out: pTGI (converted),39800 nM
same,GI50,[17],2040 nM
same,LC50 (50% lethal concentration),[17],46800 nM
same,TGI,[17]; read-out: pTGI (converted),15100 nM
same,GI50,[18],89.1 nM
same,CC50,[18]; [44],75900 nM
same,TGI,[18]; read-out: pTGI (converted),2690 nM
same,GI50,[19],191 nM
same,CC50,[19]; [44],85100 nM
same,TGI,[19]; read-out: pTGI (converted),2450 nM
same,GI50,[20],50.1 nM
same,CC50,[20]; [44],2510 nM
same,TGI,[20]; read-out: pTGI (converted),309 nM
same,GI50,[21],138 nM
same,CC50,[21]; [44],5250 nM
same,TGI,[21]; read-out: pTGI (converted),603 nM
same,GI50,[22],398 nM
same,CC50,[22]; [44],28200 nM
same,TGI,[22]; read-out: pTGI (converted),4170 nM
same,GI50,[23],776 nM
same,LC50,[23],67600 nM
same,TGI,[23]; read-out: pTGI (converted),7240 nM
same,GI50,[24],355 nM
same,CC50,[24]; [44],67600 nM
same,TGI,[24]; read-out: pTGI (converted),15500 nM
same,GI50,[25]; UACC-257,2090 nM
same,CC50,"[25]; UACC-257, read-out: pLC50 (the source's name) (converted)",49000 nM
same,TGI,"[25]; UACC-257, read-out: pTGI (converted)",12900 nM
same,GI50,[26],87.1 nM
same,CC50,[26]; [44],2340 nM
same,TGI,[26]; read-out: pTGI (converted),479 nM
same,GI50,[27],219 nM
same,CC50,[27]; [44],1550 nM
same,TGI,[27]; read-out: pTGI (converted),479 nM
same,GI50,[28],2690 nM
same,CC50,[28]; [44],32400 nM
same,TGI,[28]; read-out: pTGI (converted),9770 nM
same,GI50,[29],1260 nM
same,LC50 (concentration killing 50% of cells),[29],49000 nM
same,TGI,[29]; read-out: pTGI (converted),15100 nM
same,GI50,[30],107 nM
same,CC50,[30]; [44],2820 nM
same,TGI,[30]; read-out: pTGI (converted),708 nM
same,GI50,[31],525 nM
same,CC50,[31]; [44],50100 nM
same,TGI,[31]; read-out: pTGI (converted),12900 nM
same,GI50,[32],646 nM
same,CC50,[32]; [44],26900 nM
same,TGI,[32]; read-out: pTGI (converted),3550 nM
same,GI50,[33],195 nM
same,LC50,[33],10500 nM
same,TGI,[33]; read-out: pTGI (converted),1100 nM
same,GI50,[34],309 nM
same,CC50,[34]; [44],> 100000 nM
same,TGI,[34]; read-out: pTGI (converted),1380 nM
same,GI50,[35]; UACC-62,229 nM
same,CC50,"[35]; UACC-62, read-out: pLC50 (the source's name) (converted)",9120 nM
same,TGI,"[35]; UACC-62, read-out: pTGI (converted)",661 nM
same,GI50,[36],525 nM
same,CC50,[36]; [44],46800 nM
same,TGI,[36]; read-out: pTGI (converted),2820 nM
same,GI50,[37],295 nM
same,CC50,[37]; [44],4470 nM
same,TGI,[37]; read-out: pTGI (converted),1290 nM
same,GI50,[38],1120 nM
same,CC50,[38]; [44],91200 nM
same,TGI,[38]; read-out: pTGI (converted),14500 nM
same,GI50,[39]; UO-31,437 nM
same,LC50,[39]; UO-31,56200 nM
same,TGI,"[39]; UO-31, read-out: pTGI (converted)",6920 nM
same,GI50,[40],324 nM
same,CC50,[40]; [44],> 100000 nM
same,TGI,[40]; read-out: pTGI (converted),5500 nM
same,GI50,[41],269 nM
same,LC50,[41],30900 nM
same,TGI,[41]; read-out: pTGI (converted),2400 nM
same,GI50,[42],50.1 nM
same,LC50 (concentration killing 50% of cells),[42],891 nM
same,TGI,[42]; read-out: pTGI (converted),302 nM
same,GI50,[43],2510 nM
same,CC50,[43]; [44],53700 nM
same,TGI,[43]; read-out: pTGI (converted),15800 nM
